Assay results gathered from unrelated publications.
Lines come from different studies, so protocols differ.
Target: Calcium/calmodulin-dependent protein kinase kinase 2 (CAMKK2, Homo sapiens, UniProt Q96RR4)

| Compound | observed | mode | technique | tested at | measurement | value |
| --- | --- | --- | --- | --- | --- | --- |
| Nc1ncc(-c2nc(N3CCOCC3)nc(N3CCOCC3)n2)c(C(F)F)n1 | binding | – | competition with immobilised ligand | 10 µM | remaining binding | 65% |
| CC(C)(C)c1cc(C=C(C#N)C#N)cc(Br)c1O | enzyme activity | inhibitor | – | 0.5 µM | remaining activity | 92.5% |
| Cn1cc(-c2cccc(N3CCc4c(sc5c4CC(C)(C)C5)C3=O)c2CO)cc(Nc2ccncn2)c1=O | enzyme activity | inhibitor | – | 1 µM | inhibition | -7% |
| N#CC1(c2ccccn2)CCN(Cc2cc(C(=O)O)c(=O)n3ccccc23)CC1 | cell-free assay | – | competition with immobilised ligand | 1 µM | remaining binding | 100% |
| Cc1nn(C)cc1-c1nc2c(N3CCN(Cc4ccc(Cl)cc4)CC3)c(Cl)cnc2[nH]1 | binding | – | competition with immobilised ligand | 1 µM | remaining binding | 100% |
| COc1ncccc1-c1cnn2ccc(N3CCN(C(=O)OC(C)C)CC3)nc12 | binding | – | competition with immobilised ligand | 1 µM | remaining binding | 88% |
| Cn1cncc1[C@](O)(COc1ccc(C#N)cc1-c1ccc(OC(F)(F)F)cc1)c1ccc(C#N)cc1 | cell-free assay | – | competition with immobilised ligand | 1 µM | remaining binding | 100% |
| O=c1[nH]c2ccccc2n1C1CCN(Cc2ccc(-c3[nH]c4cc5ncnc5cc4nc3-c3ccccc3)cc2)CC1 | cell-free assay | – | – | 0.5 µM | remaining signal | 112% |
